Assay results reported in ChEMBL document CHEMBL4270654, “Identification of DK419, a potent inhibitor of Wnt/β-catenin signaling and colorectal cancer growth” (Bioorg Med Chem, 2018).
Active and inactive are the calls of the source. The rule behind the calls is not given here.

What was measured:
[1] = organism: Homo sapiens; assay: Inhibition of Wnt/beta-catenin signaling pathway in human SW480 cells cytosol lysate harboring APC mutation assessed as reduction in beta-catenin protein expression at 5 uM after 18 hrs by Western blot analysis; type: cell-based
Procedure, shortened: (§1)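 CCRC240, HCT116 or SW480 cells were grown to 50–70% confluency and exposed 18 h to 5 μM compound in DMSO. Whole-cell lysates were blotted for c-Myc, cyclin D1 and survivin. Hypotonic cytosolic fractions, syringe-dispersed and centrifuged 120 min, were blotted for β-catenin and Axin2. β-Actin served as loading control.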

[2] = tested on: Mus musculus; assay: In vivo inhibition of Wnt/beta-catenin signaling pathway in NOD/SCID mouse xenografted with human CRC240 cells assessed as reduction in survivin protein expression at 1 mg/kg, po administered 11 days by Western blot method; type: functional, organism-based
Procedure, shortened: (§2)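 CRC240 PDX tumours were taken from NOD/SCID mice the day after 11 days of once-daily oral dosing (1 mg/kg, in 10% NMP/90% PEG300). Tumours were lysed in RIPA buffer and immunoblotted for Axin2, survivin and c-Myc. Bands were normalized to β-actin, n = 3, two-tailed t-test versus vehicle.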

[3] = tested on: CCD-841CoN; assay: Stimulation of mitochondrial respiration in human CCD-841-CoN cells assessed as increase in oxygen consumption rate at 1 uM under basal conditions by polarographic analysis
[4] = tested on: Mus musculus; assay: Toxicity in NOD/SCID mouse xenografted with human CRC240 cells assessed as change in body weight at 1 mg/kg, po administered 11 days and measured on day 4, 8 during compound dosing and day 11 post last dose; type: organism-based; conditions: in vivo, 264 h
Procedure, shortened: (§3)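 Minced CRC240 PDX tissue (150 mg/ml in PBS, 200 μl) implanted in flanks of NOD/SCID mice. At about 100 mm3 tumours, mice randomized and dosed orally once daily for 11 days. Vehicle: 10% 1-methyl-2-pyrrolidinone/90% PEG300, with dosing suspensions or solutions at […] or 0.2 mg/ml. Tumour size and body weight recorded on days 0, 4, 8 and 11. n = 3, two-tailed t-test versus vehicle.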

[5] = organism: Homo sapiens; assay: Inhibition of Wnt/beta-catenin signaling pathway in human CRC240 whole cell lysate assessed as reduction in c-Myc protein expression at 5 uM after 18 hrs by Western blot analysis; procedure, shortened: as §1
[6] = organism: Homo sapiens; assay: Inhibition of Wnt/beta-catenin signaling pathway in human CRC240 whole cell lysate assessed as reduction in cyclin D1 protein expression at 5 uM after 18 hrs by Western blot analysis; procedure, shortened: as §1
[7] = tested on: Homo sapiens; assay: Antitumor activity against human CRC240 cells xenografted in NOD/SCID mouse at 1 mg/kg, po administered 11 days and measured on day 4, 8 during compound dosing and day 11 post last dose; type: functional, organism-based; procedure, shortened: as §3
[8] = organism: Homo sapiens; assay: Inhibition of Wnt/beta-catenin signaling pathway in human HCT116 whole cell lysate harboring beta-catenin mutation assessed as reduction in c-Myc protein expression at 5 uM after 18 hrs by Western blot analysis; procedure, shortened: as §1
[9] = organism: Homo sapiens; assay: Inhibition of Wnt/beta-catenin signaling pathway in human HCT116 whole cell lysate harboring beta-catenin mutation assessed as reduction in survivin protein expression at 5 uM after 18 hrs by Western blot analysis; procedure, shortened: as §1
[10] = Inhibition of Wnt3A-stimulated Wnt/beta-catenin pathway in HEK293 cells transfected with p8xTOPFlash, Renilla luciferase plasmid pRL-TK and pLKO.1 after 6 hrs by Dual topflash luciferase reporter assay; type: cell-based; conditions: Homo sapiens, HEK293, 6 h
Procedure, shortened: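 HEK293 cells stably carrying p8xTOPFlash, pRL-TK and pLKO.1 were grown overnight to confluence in MEM/10% FBS with 1 μg/ml puromycin. Wnt-3A conditioned medium (from L Wnt-3A cells) containing compound (0.04–10 μM) or DMSO was added for 6 h. Dual-luciferase was read, with the Wnt3A+DMSO signal set as 100%.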

[11] = tested on: HT-29; assay: Antiproliferative activity against human HT-29 cells after 72 hrs by colorimetric MTS assay; type: functional, cell-based; conditions: HT-29, 72 h
Procedure, shortened: (§4)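 Cells plated at 5000 per well in their own media (Leibovitz's for SW948; McCoy's 5A for HT-29/HCT116; MEM for SW480; RPMI for CRC240/DLD-1) with 10% FBS. Exposed 72 h to compound, 0.001–10 μM or 0.04–10 μM, then colorimetric MTS read-out. […] CRC240 is a patient-derived xenograft line.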

[12] = organism: Homo sapiens; assay: Inhibition of Wnt/beta-catenin signaling pathway in human SW480 cells cytosol lysate harboring APC mutation assessed as reduction in Axin2 protein expression at 5 uM after 18 hrs by Western blot analysis; type: cell-based; procedure, shortened: as §1
[13] = tested on: Mus musculus; assay: Apparent clearance in NOD/SCID mouse at 1 mg/kg, po by LC-MS/MS-based compartmental first order extravascular input, first order elimination analysis; type: ADME, organism-based; conditions: in vivo
[14] = organism: Homo sapiens; assay: Inhibition of Wnt/beta-catenin signaling pathway in human SW480 whole cell lysate harboring APC mutation assessed as reduction in c-Myc protein expression at 5 uM after 18 hrs by Western blot analysis; procedure, shortened: as §1
[15] = organism: Homo sapiens; assay: Inhibition of Wnt/beta-catenin signaling pathway in human CRC240 cells cytosol lysate assessed as reduction in beta-catenin protein expression at 5 uM after 18 hrs by Western blot analysis; type: cell-based; procedure, shortened: as §1
[16] = tested on: SW948; assay: Antiproliferative activity against human SW948 cells after 72 hrs by colorimetric MTS assay; type: functional, cell-based; conditions: SW948, 72 h; procedure, shortened: as §4
[17] = target: AMP-activated protein kinase, AMPK (Homo sapiens) (UniProt P54646+O43741+P54619+Q9UGJ0+Q9Y478+Q13131+Q9UGI9); assay: Induction of AMPK phosphorylation in human CCD-841-CoN cells at 0.1 to 10 uM after 2 hrs by Western blot analysis; type: cell-based
Procedure, shortened: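 Colonic epithelial CCD841Co cells were seeded at 0.27 million per well on poly-D-lysine-coated wells and attached overnight. Medium was then switched to glucose-free DMEM with 2 mM pyruvate and 2 mM glutamine containing compound or DMSO. Whole-cell lysates were immunoblotted for phospho-Thr172 AMPK and total AMPK, with β-actin as loading control. Methods give 30 min exposure; legend gives 2 h.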

[18] = organism: Homo sapiens; assay: Inhibition of Wnt/beta-catenin signaling pathway in human HCT116 cells cytosol lysate harboring beta-catenin mutation assessed as reduction in beta-catenin protein expression at 5 uM after 18 hrs by Western blot analysis; type: cell-based; procedure, shortened: as §1
[19] = tested on: Mus musculus; assay: Dose normalized AUC (0 to infinity) in NOD/SCID mouse at 1 mg/kg, po by LC-MS/MS-based non-compartmental extravascular input analysis; type: ADME, organism-based; conditions: in vivo
[20] = tested on: Mus musculus; assay: Apparent clearance in NOD/SCID mouse at 1 mg/kg, po by LC-MS/MS-based non-compartmental extravascular input analysis; type: ADME, organism-based; conditions: in vivo
[21] = tested on: DLD-1; assay: Antiproliferative activity against human DLD1 cells after 72 hrs by colorimetric MTS assay; type: functional, cell-based; conditions: DLD-1, 72 h; procedure, shortened: as §4
[22] = tested on: Mus musculus; assay: Time at which plasma concentration stays above in vitro IC50 for inhibition of Wnt3A-stimulated Wnt/beta-catenin pathway in HEK293 cells in NOD/SCID mouse at 1 mg/kg, po by LC-MS/MS analysis; type: organism-based; conditions: in vivo
Procedure, shortened: (§5)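 NOD/SCID mice (n = 4) received a single oral dose of 1 mg/kg from a 0.2 mg/mL solution in 10% NMP/90% PEG300. Serial tail-vein blood was taken from pre-dose to 72 h and plasma kept at −80 °C. Samples were extracted with ethyl acetate against an internal standard and run on LC/MS/MS (MRM 405.8/218.9). The calibration range was 2.4–1000 ng/mL in plasma.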

[23] = tested on: Mus musculus; assay: Dose normalized AUC (0 to infinity) in NOD/SCID mouse at 1 mg/kg, po by LC-MS/MS-based compartmental first order extravascular input, first order elimination analysis; type: ADME, organism-based; conditions: in vivo
[24] = organism: Homo sapiens; assay: Inhibition of Wnt/beta-catenin signaling pathway in human HCT116 whole cell lysate harboring beta-catenin mutation assessed as reduction in cyclin D1 protein expression at 5 uM after 18 hrs by Western blot analysis; procedure, shortened: as §1
[25] = organism: Homo sapiens; assay: Inhibition of Wnt/beta-catenin signaling pathway in human SW480 whole cell lysate harboring APC mutation assessed as reduction in cyclin D1 protein expression at 5 uM after 18 hrs by Western blot analysis; procedure, shortened: as §1
[26] = organism: Homo sapiens; assay: Inhibition of Wnt/beta-catenin signaling pathway in human SW480 whole cell lysate harboring APC mutation assessed as reduction in survivin protein expression at 5 uM after 18 hrs by Western blot analysis; procedure, shortened: as §1
[27] = organism: Homo sapiens; assay: Inhibition of Wnt/beta-catenin signaling pathway in human CRC240 whole cell lysate assessed as reduction in survivin protein expression at 5 uM after 18 hrs by Western blot analysis; procedure, shortened: as §1
[28] = tested on: HCT-116; assay: Antiproliferative activity against human HCT116 cells after 72 hrs by colorimetric MTS assay; type: functional, cell-based; conditions: HCT-116, 72 h; procedure, shortened: as §4
[29] = tested on: Mus musculus; assay: In vivo inhibition of Wnt/beta-catenin signaling pathway in NOD/SCID mouse xenografted with human CRC240 cells assessed as reduction in c-Myc protein expression at 1 mg/kg, po administered 11 days by Western blot method; type: functional, organism-based; procedure, shortened: as §2
[30] = target: Frizzled-1 (Homo sapiens) (UniProt Q9UP38); assay: Induction of GFP-tagged Fzd1 (unknown origin) internalization expressed in human U2OS cells at 12.5 after 6 hrs by confocal microscopic method; type: functional, cell-based
Procedure, shortened: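 U2OS cells stably expressing Fzd1-GFP were grown 24 h in confocal dishes and then treated 6 h at 37 °C with 12.5 μM compound, DMSO as control. Cells were fixed in 4% paraformaldehyde and imaged by confocal microscopy (488 nm excitation). Internalization was scored as intracellular green punctate vesicles.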

[31] = organism: Homo sapiens; assay: Inhibition of Wnt/beta-catenin signaling pathway in human CRC240 cells cytosol lysate assessed as reduction in Axin2 protein expression at 5 uM after 18 hrs by Western blot analysis; type: cell-based; procedure, shortened: as §1
[32] = tested on: Mus musculus; assay: In vivo inhibition of Wnt/beta-catenin signaling pathway in NOD/SCID mouse xenografted with human CRC240 cells assessed as reduction in Axin2 protein expression at 1 mg/kg, po administered 11 days by Western blot method; type: functional, organism-based; procedure, shortened: as §2
[33] = tested on: Mus musculus; assay: Time at which plasma concentration stays above in vitro IC50 for antiproliferative activity against human CRC240 cells in NOD/SCID mouse at 1 mg/kg, po by LC-MS/MS analysis; type: organism-based; conditions: in vivo; procedure, shortened: as §5
[34] = Antiproliferative activity against human CRC240 cells after 72 hrs by colorimetric MTS assay; type: functional, cell-based; procedure, shortened: as §4
[35] = tested on: Mus musculus; assay: Apparent volume of distribution in NOD/SCID mouse at 1 mg/kg, po by LC-MS/MS-based non-compartmental extravascular input analysis; type: ADME, organism-based; conditions: in vivo
[36] = AUC (0 to 72 hrs) in NOD/SCID mouse at 1 mg/kg, po by LC-MS/MS-based non-compartmental extravascular input analysis; type: ADME, organism-based; set-up: dose 1 mg/kg, time < 72 hr, route oral; conditions: in vivo
[37] = organism: Homo sapiens; assay: Inhibition of Wnt/beta-catenin signaling pathway in human HCT116 cells cytosol lysate harboring beta-catenin mutation assessed as reduction in Axin2 protein expression at 5 uM after 18 hrs by Western blot analysis; type: cell-based; procedure, shortened: as §1
[38] = tested on: SW480; assay: Antiproliferative activity against human SW480 cells after 72 hrs by colorimetric MTS assay; type: functional, cell-based; conditions: SW480, 72 h; procedure, shortened: as §4
[39] = Apparent oral volume of distribution in NOD/SCID mouse at 1 mg/kg by LC-MS/MS-based compartmental first order extravascular input, first order elimination analysis; type: ADME, organism-based; conditions: in vivo
[40] = tested on: CCD-841CoN; assay: Stimulation of mitochondrial respiration in human CCD-841-CoN cells assessed as increase in oxygen consumption rate at 1 uM in presence of rotenone and […] antimycin A by polarographic analysis; type: functional, cell-based
Procedure, shortened: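 CCD841Co cells were plated at 8000 per well and attached overnight. OCR was measured on a Seahorse XFp analyzer under basal conditions after 1 μM compound or DMSO was added. This was followed by 1 μM oligomycin, 1 μM FCCP, then 0.5 μM rotenone plus antimycin A (Mito Stress Test). Data given as mean ± SD, n = 2.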

Frizzled-1 (Homo sapiens), sequence (Q9UP38 70-647 limits assumed): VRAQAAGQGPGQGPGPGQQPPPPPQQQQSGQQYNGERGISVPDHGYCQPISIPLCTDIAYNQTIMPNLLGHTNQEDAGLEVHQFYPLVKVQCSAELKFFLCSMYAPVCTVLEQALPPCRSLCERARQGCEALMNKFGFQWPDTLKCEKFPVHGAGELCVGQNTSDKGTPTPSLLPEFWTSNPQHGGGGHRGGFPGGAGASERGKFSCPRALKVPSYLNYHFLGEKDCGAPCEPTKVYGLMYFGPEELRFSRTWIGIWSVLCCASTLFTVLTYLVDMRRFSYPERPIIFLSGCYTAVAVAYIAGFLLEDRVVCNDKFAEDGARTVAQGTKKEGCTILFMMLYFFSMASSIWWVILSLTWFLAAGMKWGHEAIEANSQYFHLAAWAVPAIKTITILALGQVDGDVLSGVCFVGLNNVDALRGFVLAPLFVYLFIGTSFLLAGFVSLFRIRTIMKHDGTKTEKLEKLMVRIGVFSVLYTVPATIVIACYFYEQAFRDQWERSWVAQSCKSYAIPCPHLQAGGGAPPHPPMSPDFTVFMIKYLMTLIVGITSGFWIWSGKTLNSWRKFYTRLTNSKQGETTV

O=C(Nc1ccc(C(F)(F)F)cc1)c1cc(Cl)cc2nc(C(F)(F)F)[nH]c12
inhibition [1]: Active
inhibition [2]: Active
Activity [3]: Active
Activity [4]: Non-Toxic
inhibition [5]: Active
inhibition [6]: Active
Activity [7]: Active
inhibition [8]: Active
inhibition [9]: Active
IC50 [10]: 190 nM
IC50 [11]: 120 nM
inhibition [12]: Active
CL/F [13]: 1 mL/min/kg
inhibition [14]: Active
inhibition [15]: Active
IC50 [16]: 70 nM
Activity [17]: Active
inhibition [18]: Active
AUC/dose [19]: 16.9 µg·h/mL
CL/F [20]: 1 mL/min/kg
IC50 [21]: 360 nM
Time [22]: 24 h
AUC/dose [23]: 16.3 µg·h/mL
inhibition [24]: Active
inhibition [25]: Active
inhibition [26]: Active
inhibition [27]: Active
IC50 [28]: 280 nM
inhibition [29]: Active
Activity [30]: Active
inhibition [31]: Active
inhibition [32]: Active
Time [33]: 24 h
IC50 [34]: 320 nM
Vz [35]: 0.8 L/kg
AUC(0-t) at 72 h [36]: 16800 ng·h/mL
inhibition [37]: Active
IC50 [38]: 330 nM
Vd/F [39]: 0.98 L/kg
Activity [40]: inactive
